From ChEMBL document CHEMBL5724801, “EUbOPEN Chemogenomics Library - Multiplex” (2024)
Several values for one entry are separate records, joined by “and”; a condition that tells them apart may be missing. Identical values can stand only once.

Test system: HEK-293T
Test: Multiplex assay against HEK293T
Format: toxicity, cell-based
Conditions: human
How it was run: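 Per cents of healthy-nucleus cells form the tubulin, mitochondrial-mass and membrane-permeability phenotype values. Live cells were stained at seeding with Hoechst33342, BioTracker Green Microtubule Cytoskeleton Dye, MitoTracker Red and Annexin V Alexa Fluor 680. After compound addition they were imaged on a CQ1 microscope at 37°C and 5% CO2, and CellPathfinder machine-learning gating split them into Hoechst high-intensity objects or normal cells, normal cells into healthy, pyknosed or fragmented nuclei, and pyknosed cells into mitotic or apoptotic.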

[1] = 12 h, 1 µM, compound concentration 1 uM
[2] = 12 h, 10 µM, compound concentration 10 uM
[3] = 24 h, 1 µM, compound concentration 1 uM
[4] = 24 h, 10 µM, compound concentration 10 uM
[5] = 48 h, 1 µM, compound concentration 1 uM
[6] = 48 h, 10 µM, compound concentration 10 uM

CC(C)C[C@H](NC(=O)c1cc2ccccc2s1)C(=O)N1CCN(C(=O)[C@H](CO)NS(=O)(=O)c2ccc(Cl)cc2Cl)CC1
Population Apoptotic (%) [1]: 10.07% and 13.45%
Population Fragmented Nuclei (%) [1]: 3.47% and 8.64%
Population Healthy Nuclei (%) [1]: 52.68% and 17.9%
Population Hoechst High Intensity Objects (%) [1]: 0.31% and 0%
Population Membrane Permeable-Phenotype (%) [1]: 1.8% and 0%
Population Mitochondria Different-Phenotype (%) [1]: 37.13% and 31.03%
Population Mitotic Cells (%) [1]: 89.93% and 86.55%
Population Normal (%) [1]: 99.69% and 100%
Population Pyknosed Nuclei (%) [1]: 43.85% and 73.46%
Population Tubulin-Different-Phenotype (%) [1]: 16.17% and 48.28%
Total Cell Count [1]: 318 and 162
Population Apoptotic (%) [2]: 19.05% and 16.13%
Population Fragmented Nuclei (%) [2]: 2.43% and 2.16%
Population Hoechst High Intensity Objects (%) [2]: 0.69% and 0%
Population Membrane Permeable-Phenotype (%) [2]: 0.88% and 0%
Population Mitotic Cells (%) [2]: 80.95% and 83.87%
Population Normal (%) [2]: 99.31% and 100%
Population Pyknosed Nuclei (%) [2]: 58.33% and 89.21%
Population Tubulin-Different-Phenotype (%) [2]: 87.61% and 58.33%
Total Cell Count [2]: 290 and 139
Population Apoptotic (%) [3]: 16.78% and 26.05%
Population Fragmented Nuclei (%) [3]: 1.48% and 4.6%
Population Healthy Nuclei (%) [3]: 67.09% and 27.01%
Population Hoechst High Intensity Objects (%) [3]: 0%
Population Membrane Permeable-Phenotype (%) [3]: 2.83% and 2.13%
Population Mitochondria Different-Phenotype (%) [3]: 27.67% and 38.3%
Population Mitotic Cells (%) [3]: 83.22% and 73.95%
Population Normal (%) [3]: 100%
Population Pyknosed Nuclei (%) [3]: 31.43% and 68.39%
Population Tubulin-Different-Phenotype (%) [3]: 38.68% and 19.15%
Total Cell Count [3]: 474 and 174
Population Apoptotic (%) [4]: 47.8% and 42.62%
Population Fragmented Nuclei (%) [4]: 3.25% and 4.03%
Population Hoechst High Intensity Objects (%) [4]: 0.65% and 0%
Population Membrane Permeable-Phenotype (%) [4]: 0% and 4.76%
Population Mitochondria Different-Phenotype (%) [4]: 74.82% and 42.86%
Population Mitotic Cells (%) [4]: 52.2% and 57.38%
Population Normal (%) [4]: 99.35% and 100%
Population Pyknosed Nuclei (%) [4]: 51.62% and 81.88%
Population Tubulin-Different-Phenotype (%) [4]: 100% and 90.48%
Total Cell Count [4]: 310 and 149
Population Apoptotic (%) [5]: 11.27% and 26%
Population Fragmented Nuclei (%) [5]: 1.67% and 1.87%
Population Healthy Nuclei (%) [5]: 84.35% and 51.4%
Population Hoechst High Intensity Objects (%) [5]: 0.1% and 0.47%
Population Membrane Permeable-Phenotype (%) [5]: 6.07% and 4.55%
Population Mitochondria Different-Phenotype (%) [5]: 35.82% and 54.55%
Population Mitotic Cells (%) [5]: 88.73% and 74%
Population Normal (%) [5]: 99.9% and 99.53%
Population Apoptotic (%) [6]: 55.17% and 79.57%
Population Fragmented Nuclei (%) [6]: 2.27% and 2.56%
Population Healthy Nuclei (%) [6]: 64.87% and 37.82%
Population Hoechst High Intensity Objects (%) [6]: 0.28% and 0%
Population Membrane Permeable-Phenotype (%) [6]: 1.31% and 1.69%
Population Mitochondria Different-Phenotype (%) [6]: 97.38% and 91.53%
Population Mitotic Cells (%) [6]: 44.83% and 20.43%
Population Normal (%) [6]: 99.72% and 100%
Population Pyknosed Nuclei (%) [6]: 32.86% and 59.62%
Population Tubulin-Different-Phenotype (%) [6]: 94.32% and 98.31%
Total Cell Count [6]: 354 and 156

COc1ccc(-n2c(C)c([N+](=O)[O-])c3ccc(O)cc32)cc1
Population Apoptotic (%) [1]: 6.21% and 10.43%
Population Fragmented Nuclei (%) [1]: 1.16% and 7.69%
Population Hoechst High Intensity Objects (%) [1]: 0%
Population Membrane Permeable-Phenotype (%) [1]: 1.02% and 0%
Population Mitochondria Different-Phenotype (%) [1]: 36.04% and 17.65%
Population Mitotic Cells (%) [1]: 93.79% and 89.57%
Population Normal (%) [1]: 100%
Population Pyknosed Nuclei (%) [1]: 41.91% and 80.42%
Total Cell Count [1]: 346 and 143
Population Apoptotic (%) [2]: 9.49% and 17.86%
Population Fragmented Nuclei (%) [2]: 2.91% and 1.47%
Population Hoechst High Intensity Objects (%) [2]: 0.24% and 0.73%
Population Membrane Permeable-Phenotype (%) [2]: 0.41% and 0%
Population Mitochondria Different-Phenotype (%) [2]: 38.27% and 18.18%
Population Mitotic Cells (%) [2]: 90.51% and 82.14%
Population Normal (%) [2]: 99.76% and 99.27%
Population Pyknosed Nuclei (%) [2]: 38.26% and 82.35%
Population Apoptotic (%) [3]: 11.43% and 19%
Population Fragmented Nuclei (%) [3]: 1.47% and 4.73%
Population Healthy Nuclei (%) [3]: 72.84% and 27.7%
Population Hoechst High Intensity Objects (%) [3]: 0%
Population Membrane Permeable-Phenotype (%) [3]: 0.76% and 2.44%
Population Mitochondria Different-Phenotype (%) [3]: 19.9% and 19.51%
Population Mitotic Cells (%) [3]: 88.57% and 81%
Population Normal (%) [3]: 100%
Population Pyknosed Nuclei (%) [3]: 25.69% and 67.57%
Population Apoptotic (%) [4]: 20% and 19.35%
Population Fragmented Nuclei (%) [4]: 2.53% and 2.65%
Population Healthy Nuclei (%) [4]: 71.03% and 35.76%
Population Hoechst High Intensity Objects (%) [4]: 0% and 0.66%
Population Membrane Permeable-Phenotype (%) [4]: 0.97% and 1.85%
Population Mitochondria Different-Phenotype (%) [4]: 27.18% and 12.96%
Population Mitotic Cells (%) [4]: 80% and 80.65%
Population Normal (%) [4]: 100% and 99.34%
Population Pyknosed Nuclei (%) [4]: 26.44% and 61.59%
Population Tubulin-Different-Phenotype (%) [4]: 27.51% and 11.11%
Total Cell Count [4]: 435 and 152
Population Apoptotic (%) [5]: 9.35% and 22.41%
Population Fragmented Nuclei (%) [5]: 2.61% and 2.72%
Population Healthy Nuclei (%) [5]: 87.04% and 65.76%
Population Hoechst High Intensity Objects (%) [5]: 0.1% and 0%
Population Membrane Permeable-Phenotype (%) [5]: 3.78% and 1.65%
Population Mitochondria Different-Phenotype (%) [5]: 21% and 23.97%
Population Mitotic Cells (%) [5]: 90.65% and 77.59%
Population Normal (%) [5]: 99.9% and 100%
Population Apoptotic (%) [6]: 17.07% and 21.57%
Population Fragmented Nuclei (%) [6]: 3.71% and 2.48%
Population Healthy Nuclei (%) [6]: 84.59% and 65.84%
Population Hoechst High Intensity Objects (%) [6]: 0.14% and 0%
Population Membrane Permeable-Phenotype (%) [6]: 5.23% and 1.89%
Population Mitochondria Different-Phenotype (%) [6]: 33.9% and 25.47%
Population Mitotic Cells (%) [6]: 82.93% and 78.43%
Population Normal (%) [6]: 99.86% and 100%
Population Pyknosed Nuclei (%) [6]: 11.7% and 31.68%

CNc1nc(NCc2ncccn2)c2c(-c3ccc4ncccc4c3)c[nH]c2n1
Population Apoptotic (%) [1]: 9.22% and 10.1%
Population Fragmented Nuclei (%) [1]: 2.26% and 3.88%
Population Hoechst High Intensity Objects (%) [1]: 0.25% and 0%
Population Membrane Permeable-Phenotype (%) [1]: 0.81% and 0%
Population Mitotic Cells (%) [1]: 90.78% and 89.9%
Population Normal (%) [1]: 99.75% and 100%
Population Pyknosed Nuclei (%) [1]: 35.43% and 76.74%
Population Apoptotic (%) [2]: 13.38% and 23.23%
Population Fragmented Nuclei (%) [2]: 2.88% and 3.98%
Population Hoechst High Intensity Objects (%) [2]: 0.64% and 0%
Population Membrane Permeable-Phenotype (%) [2]: 0%
Population Mitotic Cells (%) [2]: 86.62% and 76.77%
Population Normal (%) [2]: 99.36% and 100%
Population Pyknosed Nuclei (%) [2]: 45.51% and 88.07%
Population Tubulin-Different-Phenotype (%) [2]: 20.5% and 42.86%
Total Cell Count [2]: 314 and 176
Population Apoptotic (%) [3]: 7.44% and 13.04%
Population Fragmented Nuclei (%) [3]: 1.55% and 3.01%
Population Healthy Nuclei (%) [3]: 79.72% and 45.11%
Population Hoechst High Intensity Objects (%) [3]: 0.15% and 0%
Population Membrane Permeable-Phenotype (%) [3]: 0.78% and 0%
Population Mitochondria Different-Phenotype (%) [3]: 15.34% and 13.33%
Population Mitotic Cells (%) [3]: 92.56% and 86.96%
Population Normal (%) [3]: 99.85% and 100%
Population Pyknosed Nuclei (%) [3]: 18.73% and 51.88%
Population Tubulin-Different-Phenotype (%) [3]: 9.13% and 10%
Population Apoptotic (%) [4]: 21.74% and 18.6%
Population Fragmented Nuclei (%) [4]: 2.16% and 2.65%
Population Healthy Nuclei (%) [4]: 75.72% and 29.1%
Population Hoechst High Intensity Objects (%) [4]: 0%
Population Membrane Permeable-Phenotype (%) [4]: 2.22% and 7.27%
Population Mitochondria Different-Phenotype (%) [4]: 39.37% and 32.73%
Population Mitotic Cells (%) [4]: 78.26% and 81.4%
Population Normal (%) [4]: 100%
Population Tubulin-Different-Phenotype (%) [4]: 28.89% and 25.45%
Total Cell Count [4]: 416 and 189
Population Fragmented Nuclei (%) [5]: 3.92% and 2.35%
Population Healthy Nuclei (%) [5]: 88.02% and 64.71%
Population Hoechst High Intensity Objects (%) [5]: 0% and 0.58%
Population Membrane Permeable-Phenotype (%) [5]: 3.68% and 0.91%
Population Mitochondria Different-Phenotype (%) [5]: 13.1% and 22.73%
Population Mitotic Cells (%) [5]: 93.46% and 80.36%
Population Normal (%) [5]: 100% and 99.42%
Population Apoptotic (%) [6]: 10.91% and 21.43%
Population Fragmented Nuclei (%) [6]: 4.49% and 5.56%
Population Healthy Nuclei (%) [6]: 86.38% and 55.56%
Population Hoechst High Intensity Objects (%) [6]: 0% and 2.7%
Population Membrane Permeable-Phenotype (%) [6]: 2.12% and 5%
Population Mitochondria Different-Phenotype (%) [6]: 57.5% and 60%
Population Mitotic Cells (%) [6]: 89.09% and 78.57%
Population Normal (%) [6]: 100% and 97.3%
